Assay results taken from ChEMBL document CHEMBL1153241, “2,3,5-Trisubstituted pyridines as selective AKT inhibitors-Part I: Substitution at 2-position of the core pyridine for ROCK1 selectivity” (Bioorg Med Chem Lett, 2010).

What was measured:
[1] = biological target: Rho-associated protein kinase 1 (Homo sapiens, UniProt Q13464); experiment: Inhibition of ROCK1
[2] = biological target: T1, RAC-alpha serine/threonine-protein kinase (Homo sapiens, UniProt P31749); experiment: Inhibition of full length AKT1
T1 sequence (P31749 whole entry, the tested form may be a part): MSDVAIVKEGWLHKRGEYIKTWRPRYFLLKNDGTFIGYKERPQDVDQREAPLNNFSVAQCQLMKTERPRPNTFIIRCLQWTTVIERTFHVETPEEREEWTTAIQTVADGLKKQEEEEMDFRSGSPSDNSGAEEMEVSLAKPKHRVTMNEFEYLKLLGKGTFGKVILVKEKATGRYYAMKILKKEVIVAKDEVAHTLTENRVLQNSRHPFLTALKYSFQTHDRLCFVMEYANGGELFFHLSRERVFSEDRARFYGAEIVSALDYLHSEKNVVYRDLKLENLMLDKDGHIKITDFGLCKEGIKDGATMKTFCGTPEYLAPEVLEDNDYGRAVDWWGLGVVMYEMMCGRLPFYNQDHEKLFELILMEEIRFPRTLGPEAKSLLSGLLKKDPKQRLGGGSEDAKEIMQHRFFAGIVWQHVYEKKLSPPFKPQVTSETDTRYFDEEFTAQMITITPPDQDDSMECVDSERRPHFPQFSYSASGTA

[3] = biological target: T1, RAC-alpha serine/threonine-protein kinase; experiment: Inhibition of truncated AKT1
Method in brief: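 AKT1 construct truncated to lack the PH domain. IC50 measured with ATP at or below its Km. At least two determinations (n ≥ 2).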

[4] = Selectivity ratio of IC50 for ROCK1 to IC50 for AKT1
[5] = biological target: T1, RAC-alpha serine/threonine-protein kinase; experiment: Inhibition of AKT1 in human BT474 cells assessed as phosphorylation of GSK3; assay type: cell-based, BT-474

Chain of Rho-associated protein kinase 1 (Q13464 whole entry): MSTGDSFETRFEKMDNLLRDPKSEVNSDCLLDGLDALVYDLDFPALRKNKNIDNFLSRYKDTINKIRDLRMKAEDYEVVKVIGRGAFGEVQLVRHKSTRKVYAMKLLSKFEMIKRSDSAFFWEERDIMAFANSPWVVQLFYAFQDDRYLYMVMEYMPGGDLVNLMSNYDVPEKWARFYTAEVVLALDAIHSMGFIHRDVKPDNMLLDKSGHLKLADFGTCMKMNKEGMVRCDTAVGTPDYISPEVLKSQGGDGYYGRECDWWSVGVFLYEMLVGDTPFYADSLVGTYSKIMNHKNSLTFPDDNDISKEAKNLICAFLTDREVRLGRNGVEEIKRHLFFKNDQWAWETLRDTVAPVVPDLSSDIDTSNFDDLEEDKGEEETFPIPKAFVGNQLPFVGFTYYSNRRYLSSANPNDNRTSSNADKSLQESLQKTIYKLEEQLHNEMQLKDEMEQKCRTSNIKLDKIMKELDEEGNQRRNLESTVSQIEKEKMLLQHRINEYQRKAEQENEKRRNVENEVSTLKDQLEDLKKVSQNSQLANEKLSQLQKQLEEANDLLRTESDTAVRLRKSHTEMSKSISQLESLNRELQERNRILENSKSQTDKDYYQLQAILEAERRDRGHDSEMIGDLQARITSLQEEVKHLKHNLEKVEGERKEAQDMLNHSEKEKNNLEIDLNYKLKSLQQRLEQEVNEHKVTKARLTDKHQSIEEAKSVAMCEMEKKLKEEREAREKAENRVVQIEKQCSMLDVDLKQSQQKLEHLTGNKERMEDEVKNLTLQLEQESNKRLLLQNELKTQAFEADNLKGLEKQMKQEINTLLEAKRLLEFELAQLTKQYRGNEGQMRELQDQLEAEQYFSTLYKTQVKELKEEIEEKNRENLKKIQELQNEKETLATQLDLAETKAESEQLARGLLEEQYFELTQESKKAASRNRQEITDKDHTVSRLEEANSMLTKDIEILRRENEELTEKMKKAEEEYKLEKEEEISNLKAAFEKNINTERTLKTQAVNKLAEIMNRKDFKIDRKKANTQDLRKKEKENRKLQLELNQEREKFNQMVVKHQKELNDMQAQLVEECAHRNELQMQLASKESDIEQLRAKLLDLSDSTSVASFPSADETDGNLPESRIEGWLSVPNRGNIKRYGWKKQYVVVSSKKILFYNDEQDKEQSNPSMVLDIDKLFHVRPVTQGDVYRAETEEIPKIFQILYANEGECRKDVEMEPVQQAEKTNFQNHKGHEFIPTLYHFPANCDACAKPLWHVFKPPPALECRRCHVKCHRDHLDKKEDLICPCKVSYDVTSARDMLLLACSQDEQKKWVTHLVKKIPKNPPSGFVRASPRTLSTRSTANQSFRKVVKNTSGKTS

Row | IC50 [1] | IC50 [2] | IC50 [3] | Ratio IC50 [4] | IC50 [5] | SMILES
1 | 2500 nM | 79 nM |  |  |  | Cc1n[nH]c2ccc(-c3cc(OC[C@@H](N)Cc4ccccc4)cnc3-c3cccs3)cc12
2 | 9800 nM |  | 10 nM |  |  | Cc1n[nH]c2ccc(-c3cc(OC[C@@H](N)Cc4ccccc4)cnc3-c3cc(F)ccc3O)cc12
3 | > 10000 nM | 720 nM |  |  |  | Cc1n[nH]c2ccc(-c3cc(OC[C@@H](N)Cc4ccccc4)cnc3C#CCCO)cc12
4 | 7600 nM | 3 nM |  | > 2000 |  | Cc1n[nH]c2ccc(-c3cc(OC[C@@H](N)Cc4ccccc4)cnc3-c3cc(Cl)ccc3O)cc12
5 | 5200 nM | 10 nM |  |  |  | Cc1n[nH]c2ccc(-c3cc(OC[C@@H](N)Cc4ccccc4)cnc3-c3ccoc3)cc12
6 |  | 0.8 nM |  |  | 220 nM | Cc1n[nH]c2ccc(-c3cc(OC[C@@H](N)Cc4c[nH]c5cc(F)ccc45)cnc3-c3ccoc3)cc12
7 | > 10000 nM | 15 nM |  |  |  | Cc1n[nH]c2ccc(-c3cc(OC[C@@H](N)Cc4ccccc4)cnc3-c3ccc[nH]3)cc12
8 | > 10000 nM | 79 nM |  |  |  | Cc1n[nH]c2ccc(-c3cc(OC[C@@H](N)Cc4ccccc4)cnc3-c3cccc(O)c3)cc12
9 | > 10000 nM | 63 nM |  |  |  | Cc1n[nH]c2ccc(-c3cc(OC[C@@H](N)Cc4ccccc4)cnc3-c3cc(F)cc(F)c3O)cc12
10 | > 10000 nM |  | 10500 nM |  |  | Cc1n[nH]c2ccc(-c3cc(OC[C@@H](N)Cc4ccccc4)cnc3C#CC(C)(C)O)cc12
11 | 6000 nM | 50 nM |  |  |  | Cc1n[nH]c2ccc(-c3cc(OC[C@@H](N)Cc4ccccc4)cnc3-c3ccsc3)cc12
12 |  | 8 nM |  |  | 930 nM | Cc1n[nH]c2ccc(-c3cc(OC[C@@H](N)Cc4c[nH]c5ncccc45)cnc3-c3ccoc3)cc12
13 | 1290 nM |  | 790 nM |  |  | Cc1n[nH]c2ccc(-c3cc(OC[C@@H](N)Cc4ccccc4)cnc3-c3ccco3)cc12
14 | 1400 nM | 500 nM |  |  |  | Cc1n[nH]c2ccc(-c3cc(OC[C@@H](N)Cc4ccccc4)cnc3-c3ccc(O)cc3)cc12
15 | > 10000 nM | 50 nM |  | > 200 |  | Cc1n[nH]c2ccc(-c3cc(OC[C@@H](N)Cc4ccccc4)cnc3-c3ccccc3)cc12
16 | > 10000 nM | 100 nM |  |  |  | COc1ccccc1-c1ncc(OC[C@@H](N)Cc2ccccc2)cc1-c1ccc2[nH]nc(C)c2c1
17 | 9500 nM | 15 nM |  |  |  | Cc1n[nH]c2ccc(-c3cc(OC[C@@H](N)Cc4ccccc4)cnc3-c3ccccc3O)cc12
18 |  |  |  |  | 500 nM | Cc1n[nH]c2ccc(-c3cc(OC[C@@H](N)Cc4c[nH]c5ccccc45)cnc3-c3ccoc3)cc12
19 |  | 13 nM |  |  | 6800 nM | Cc1n[nH]c2ccc(-c3cc(OC[C@@H](N)Cc4c[nH]c5ccncc45)cnc3-c3ccoc3)cc12
20 |  | 0.8 nM |  |  | 84 nM | Cc1occc1-c1ncc(OC[C@@H](N)Cc2c[nH]c3ccccc23)cc1-c1ccc2[nH]nc(C)c2c1
21 |  | 10 nM |  |  | 4300 nM | Cc1n[nH]c2ccc(-c3cc(OC[C@@H](N)Cc4c[nH]c5cccnc45)cnc3-c3ccoc3)cc12
22 |  | 1 nM |  |  | 360 nM | Cc1n[nH]c2ccc(-c3cc(OC[C@@H](N)Cc4c[nH]c5ccc(F)cc45)cnc3-c3ccoc3)cc12
23 |  | 1 nM |  |  | 260 nM | Cc1n[nH]c2ccc(-c3cc(OC[C@@H](N)Cc4c[nH]c5c(F)cccc45)cnc3-c3ccoc3)cc12
